Test results: ChEMBL document CHEMBL1153231, “Novel thioamide derivatives as neutral CB1 receptor antagonists” (Bioorg Med Chem Lett, 2010)
≈ marks a conversion by molar mass, not a printed value.

Columns and labels:
[1] = Aqueous solubility of the compound; type: physicochemical
Cannabinoid receptor 1 = Cannabinoid receptor 1 (Homo sapiens, UniProt P21554); test: Agonist activity at human CB1 receptor assessed as stimulation of [35S]GTPgammaS binding; type: functional
[2] = Drug level in mouse brain at 20 umol/kg, po after 0.5 hrs; type: ADME, organism-based
How it was run: (§1)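 Cafeteria-diet-induced obese mice were given repeated peroral doses. Plasma and brain tissue were sampled 0.5 h, 2 h and 6 h after the last dose, and after a 7-day washout. Levels of both the parent thioamide and its carboxamide counterpart were measured in the same samples. Plasma levels are per litre and brain levels per gram of tissue.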

[3] = Plasma concentration in mouse at 20 umol/kg, po after 7 days; type: ADME, organism-based; how it was run: as §1
[4] = Plasma concentration in mouse at 20 umol/kg, po after 6 hrs; type: ADME, organism-based; how it was run: as §1
[5] = Drug level in mouse brain at 20 umol/kg, po after 6 hrs; type: ADME, organism-based; how it was run: as §1
[6] = Drug level in mouse brain at 20 umol/kg, po after 2 hrs; type: ADME, organism-based; how it was run: as §1
[7] = Plasma concentration in mouse at 20 umol/kg, po after 2 hrs; type: ADME, organism-based; how it was run: as §1
[8] = Plasma concentration in mouse at 20 umol/kg, po after 0.5 hrs; type: ADME, organism-based; how it was run: as §1
[9] = Drug level in mouse brain at 20 umol/kg, po after 7 days; type: ADME, organism-based; how it was run: as §1
Mus musculus [10] = test: Reduction in body weight of diet induced obese C57BL/6 mouse at 20-60 umol/kg after 1 week relative to control; type: functional; parameters: scale not given: the % may be the effect or the level left
How it was run: (§2)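 The test agents were given perorally to cafeteria-diet-induced obese mice over 1–3 weeks. Body weight was tracked as a percentage of initial body weight and compared with vehicle-treated animals.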

Mus musculus [11] = test: Reduction in body weight of diet induced obese C57BL/6 mouse at 20 umol/kg after 1 to 3 weeks relative to control; type: functional; parameters: scale not given: the % may be the effect or the level left; how it was run: as §2

Sequence of Cannabinoid receptor 1 (P21554 whole entry): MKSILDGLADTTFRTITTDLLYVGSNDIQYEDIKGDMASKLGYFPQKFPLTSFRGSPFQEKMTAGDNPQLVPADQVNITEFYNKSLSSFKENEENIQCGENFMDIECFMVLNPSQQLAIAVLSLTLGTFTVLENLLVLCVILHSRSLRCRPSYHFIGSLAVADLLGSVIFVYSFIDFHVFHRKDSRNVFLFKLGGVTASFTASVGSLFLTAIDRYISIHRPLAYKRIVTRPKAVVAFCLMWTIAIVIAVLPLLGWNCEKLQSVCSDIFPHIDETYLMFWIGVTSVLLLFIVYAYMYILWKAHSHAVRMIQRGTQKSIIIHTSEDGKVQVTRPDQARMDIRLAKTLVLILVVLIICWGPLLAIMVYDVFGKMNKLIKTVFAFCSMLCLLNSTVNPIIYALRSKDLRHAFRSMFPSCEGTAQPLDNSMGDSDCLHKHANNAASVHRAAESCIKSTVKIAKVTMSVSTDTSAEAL

| SMILES | solubility [1] [µM] | IC50 (Cannabinoid receptor 1) [nM] | concentration at 0.5 h [2] [µmol/g] | concentration at 168 h [3] [nM] | concentration at 6 h [4] [nM] | concentration at 6 h [5] [µmol/g] | concentration at 2 h [6] [µmol/g] | concentration at 2 h [7] [nM] | concentration at 0.5 h [8] [nM] | concentration at 168 h [9] [µmol/g] | Activity (Mus musculus [10]) [%] | Activity (Mus musculus [11]) [%] |
| --- | --- | --- | --- | --- | --- | --- | --- | --- | --- | --- | --- | --- |
| O=C(NC1CCCCC1)c1cnc(-c2ccc(Cl)cc2)c(-c2ccc(Cl)cc2)n1 | < 0.1 | 16.6 |  |  |  |  |  |  |  |  |  |  |
| S=C(NC1CCCCC1)c1cnc(-c2ccc(Cl)cc2)c(-c2ccc(Cl)cc2)n1 | 6.1 (≈ 2.7 µg/mL) | 5.8 |  |  |  |  |  |  |  |  |  |  |
| Cc1c(C(=O)NN2CCCCC2)nn(-c2ccc(Cl)cc2Cl)c1-c1ccc(Cl)cc1 [RIMONABANT] | < 1.1 |  | 1.11 |  | 900 | 0.68 | 1.69 | 1950 | 1360 |  |  | 85 |

Further compounds by falling IC50 (Cannabinoid receptor 1), results first:

| solubility [1] [µM] | IC50 (Cannabinoid receptor 1) [nM] | concentration at 0.5 h [2] [µmol/g] | concentration at 168 h [3] [nM] | concentration at 6 h [4] [nM] | concentration at 6 h [5] [µmol/g] | concentration at 2 h [6] [µmol/g] | concentration at 2 h [7] [nM] | concentration at 0.5 h [8] [nM] | concentration at 168 h [9] [µmol/g] | SMILES | Activity (Mus musculus [10]) [%] | Activity (Mus musculus [11]) [%] |
| --- | --- | --- | --- | --- | --- | --- | --- | --- | --- | --- | --- | --- |
| < 0.1 | 5.3 |  |  |  |  |  |  |  |  | O=C(NC1CCC(F)(F)CC1)c1cnc(-c2ccc(Cl)cc2)c(-c2ccc(Cl)cc2)n1 |  |  |
| 6.6 (≈ 3.16 µg/mL) | 4.5 |  |  |  |  |  |  |  |  | FC1(F)CCC(NC(=S)c2cnc(-c3ccc(Cl)cc3)c(-c3ccc(Cl)cc3)n2)CC1 |  |  |
| < 0.1 | 2.9 | 0.05 | 24 | 148 | 0.07 | 0.08 | 153 | 136 |  | COCc1nc(-c2ccc(Cl)cc2)c(-c2ccc(Cl)cc2)nc1C(=O)NC1CCC(F)(F)CC1 |  |  |
| < 0.1 | 2.4 | 0.18 | 32 | 137 | 0.14 | 0.32 | 604 | 403 | 0.05 | COCc1nc(-c2ccc(Cl)cc2)c(-c2ccc(Cl)cc2)nc1C(=S)NC1CCC(F)(F)CC1 | 85 |  |
